Laboratory results as given in ChEMBL document CHEMBL3259728, “Design, synthesis and biological evaluation of some novel substituted quinazolines as antitumor agents” (2014).

Tests used:
Format in all cases: functional
786-0 = experiment: Growth inhibition of human 786-0 cells assessed as cell growth at 10^-5 M after 48 hrs by SRB assay; details: 786-0, 48 h, read-out: Activity
Summary of the method: (§1)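 Five-dose NCI panel protocol. Each dose (10^-4 to 10^-8 M, 10-fold steps) was given as 48 h continuous exposure, and protein was measured by SRB staining. Percentage growth at each level is [(Ti−Tz)/(C−Tz)]×100, where Tz is time-zero absorbance and C is untreated control.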

A498 [1] = experiment: Growth inhibition of human A498 cells assessed as cell growth at 10^-6 M after 48 hrs by SRB assay; details: A498, 48 h, read-out: Activity; summary of the method: as §1
MDA-MB-231 [2] = experiment: Growth inhibition of human MDA-MB-231 cells assessed as cell growth at 10^-8 M after 48 hrs by SRB assay; details: MDA-MB-231, 48 h, read-out: Activity
MOLT-4 = experiment: Cytotoxicity against human MOLT4 cells after 48 hrs by SRB assay; details: MOLT-4, 48 h
Summary of the method: (§2)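 NCI 60-cell-line panel of human tumour lines from nine cancer types. Continuous 48 h exposure at five 10-fold dilutions from 10^-4 to 10^-8 M, with 5-FU as positive control. SRB protein stain read spectrophotometrically at time zero, untreated control and each concentration. GI50, TGI and LC50 were derived from the [(Ti−Tz)/(C−Tz)]×100 growth relations, and out-of-range values are given as > or < the tested limits.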

MDA-MB-231 [3] = experiment: Growth inhibition of human MDA-MB-231 cells assessed as cell growth at 10^-7 M after 48 hrs by SRB assay; details: MDA-MB-231, 48 h, read-out: Activity
[4] = Growth inhibition of human UACC257 cells assessed as cell growth at 10^-4 M after 48 hrs by SRB assay; details: UACC-257, 48 h, read-out: Activity
HCT-116 [5] = experiment: Cytotoxicity against human HCT116 cells after 48 hrs by SRB assay; details: HCT-116, 48 h; summary of the method: as §2
[6] = Growth inhibition of human SF295 cells assessed as cell growth at 10^-6 M after 48 hrs by SRB assay; details: SF-295, 48 h, read-out: Activity
SK-MEL-28 = experiment: Growth inhibition of human SK-MEL-28 cells assessed as cell growth at 10^-4 M after 48 hrs by SRB assay; details: SK-MEL-28, 48 h, read-out: Activity
SNB-19 = experiment: Cytotoxicity against human SNB19 cells after 48 hrs by SRB assay; details: SNB-19, 48 h; summary of the method: as §2
[7] = Growth inhibition of human MOLT4 cells assessed as cell growth at 10^-5 M after 48 hrs by SRB assay; details: MOLT-4, 48 h, read-out: Activity
MCF7 = experiment: Growth inhibition of human MCF7 cells assessed as cell growth at 10^-6 M after 48 hrs by SRB assay; details: MCF7, 48 h, read-out: Activity
IGROV-1 = experiment: Growth inhibition of human IGROV1 cells assessed as cell growth at 10^-4 M after 48 hrs by SRB assay; details: IGROV-1, 48 h, read-out: Activity
SR = experiment: Growth inhibition of human SR cells assessed as cell growth at 10^-8 M after 48 hrs by SRB assay; details: read-out: Activity
M14 [8] = experiment: Cytotoxicity against human M14 cells after 48 hrs by SRB assay; details: M14, 48 h; summary of the method: as §2
NCI-H23 = experiment: Growth inhibition of human NCI-H23 cells assessed as cell growth at 10^-7 M after 48 hrs by SRB assay; details: NCI-H23, 48 h, read-out: Activity
[9] = Cytotoxicity against human HCT15 cells after 48 hrs by SRB assay; details: HCT-15, 48 h; summary of the method: as §2
U-251 = experiment: Growth inhibition of human U251 cells assessed as cell growth at 10^-6 M after 48 hrs by SRB assay; details: U-251, 48 h, read-out: Activity
A498 [10] = experiment: Growth inhibition of human A498 cells assessed as cell growth at 10^-5 M after 48 hrs by SRB assay; details: A498, 48 h, read-out: Activity; summary of the method: as §1
HCT-116 [11] = experiment: Growth inhibition of human HCT116 cells assessed as cell growth at 10^-7 M after 48 hrs by SRB assay; details: HCT-116, 48 h, read-out: Activity
M14 [12] = experiment: Growth inhibition of human M14 cells assessed as cell growth at 10^-6 M after 48 hrs by SRB assay; details: M14, 48 h, read-out: Activity
[13] = Growth inhibition of human BT549 cells assessed as cell growth at 10^-8 M after 48 hrs by SRB assay; details: BT-549, 48 h, read-out: Activity; summary of the method: as §1
[14] = Growth inhibition of human UO31 cells assessed as cell growth at 10^-6 M after 48 hrs by SRB assay; details: UO-31, 48 h, read-out: Activity
CAKI-1 = experiment: Cytotoxicity against human CAKI-1 cells after 48 hrs by SRB assay; details: CAKI-1, 48 h; summary of the method: as §2
T47D = experiment: Growth inhibition of human T47D cells assessed as cell growth at 10^-8 M after 48 hrs by SRB assay; details: read-out: Activity
MDA-MB-435 = experiment: Growth inhibition of human MDA-MB-435 cells assessed as cell growth at 10^-6 M after 48 hrs by SRB assay; details: MDA-MB-435, 48 h, read-out: Activity
[15] = Growth inhibition of human UACC62 cells assessed as cell growth at 10^-6 M after 48 hrs by SRB assay; details: UACC-62, 48 h, read-out: Activity
[16] = Growth inhibition of human OVCAR8 cells assessed as cell growth at 10^-7 M after 48 hrs by SRB assay; details: OVCAR-8, 48 h, read-out: Activity
SF-268 = experiment: Growth inhibition of human SF268 cells assessed as cell growth at 10^-5 M after 48 hrs by SRB assay; details: SF-268, 48 h, read-out: Activity
[17] = read-out: LC50 (the source's name)
[18] = read-out: pLC50 (the source's name) (converted)

`Cc1ccc(-c2nc3ccc(Cl)cc3c(=O)n2/N=C/c2ccccc2)cc1` showed a growth at 10 µM (786-0) of 18%, a growth at 1 µM (A498 [1]) of 85% and a growth at 0.01 µM (MDA-MB-231 [2]) of 108%. For the same molecule, the GI50 (MOLT-4; read-out: GI50) was over 100 µM, the CC50 (MOLT-4; [17]) was over 100 µM and the TGI (MOLT-4; read-out: TGI) was over 100 µM. It also gave a GI50 (MOLT-4; read-out: pGI50 (converted)) of over 100 µM, a CC50 (MOLT-4; [18]) of over 100 µM and a TGI (MOLT-4; read-out: pTGI) of over 100 µM. The growth at 0.1 µM (MDA-MB-231 [3]) was 99%, the growth at 100 µM [4] was 60% and the GI50 (HCT-116 [5]; read-out: GI50) was 5.51 µM. The CC50 (HCT-116 [5]; [17]) was over 100 µM, the TGI (HCT-116 [5]; read-out: TGI) was over 100 µM and the GI50 (HCT-116 [5]; read-out: pGI50 (converted)) was 5.5 µM. The CC50 (HCT-116 [5]; [18]) was over 100 µM, the TGI (HCT-116 [5]; read-out: pTGI) was over 100 µM and the growth at 1 µM [6] was 80%. The growth at 100 µM (SK-MEL-28) was 27%, the GI50 (SNB-19; read-out: GI50) was 5 µM and the CC50 (SNB-19; [17]) was over 100 µM. The TGI (SNB-19; read-out: TGI) was over 100 µM, the GI50 (SNB-19; read-out: pGI50 (converted)) was 5.01 µM and the CC50 (SNB-19; [18]) was over 100 µM. It also gave a TGI (SNB-19; read-out: pTGI) of over 100 µM, a growth at 10 µM [7] of 88% and a growth at 1 µM (MCF7) of 86%. For the same molecule, the growth at 100 µM (IGROV-1) was 25%, the growth at 0.01 µM (SR) was 96% and the GI50 (M14 [8]; read-out: GI50) was 56.2 µM. It also gave a CC50 (M14 [8]; [17]) of over 100 µM, a TGI (M14 [8]; read-out: TGI) of over 100 µM and a GI50 (M14 [8]; read-out: pGI50 (converted)) of 56.2 µM. It also gave a CC50 (M14 [8]; [18]) of over 100 µM, a TGI (M14 [8]; read-out: pTGI) of over 100 µM and a growth at 0.1 µM (NCI-H23) of 89%. For the same molecule, the GI50 ([9]; read-out: GI50) was over 100 µM, the CC50 [9, 17] was over 100 µM and the TGI ([9]; read-out: TGI) was over 100 µM. For the same molecule, the GI50 ([9]; read-out: pGI50 (converted)) was over 100 µM, the CC50 [9, 18] was over 100 µM and the TGI ([9]; read-out: pTGI) was over 100 µM. For the same molecule, the growth at 1 µM (U-251) was 93%, the growth at 10 µM (A498 [10]) was 40% and the growth at 0.1 µM (HCT-116 [11]) was 96%. The growth at 1 µM (M14 [12]) was 97%, the growth at 0.01 µM [13] was 100% and the growth at 1 µM [14] was 60%. For the same molecule, the GI50 (CAKI-1; read-out: GI50) was 4.82 µM, the CC50 (CAKI-1; [17]) was over 100 µM and the TGI (CAKI-1; read-out: TGI) was over 100 µM. For the same molecule, the GI50 (CAKI-1; read-out: pGI50 (converted)) was 4.79 µM, the CC50 (CAKI-1; [18]) was over 100 µM and the TGI (CAKI-1; read-out: pTGI) was over 100 µM. For the same molecule, the growth at 0.01 µM (T47D) was 89%, the growth at 1 µM (MDA-MB-435) was 87% and the growth at 1 µM [15] was 80%. It also gave a growth at 0.1 µM [16] of 100% and a growth at 10 µM (SF-268) of 50%.
